# Experimental data from different studies.
# ADRA2C: Alpha-2C adrenergic receptor (ADRA2C, Homo sapiens, UniProt P18825)
# PLEKHA3: PLEKHA3 (Homo sapiens, UniProt Q9HB20)
# Fibroblast growth factor 14: Fibroblast growth factor 14 (Homo sapiens, UniProt Q92915)
Structure (SMILES),target,assay,measurement,value
c1ccc(-c2n[nH]cc2-c2ccncc2)nc1,"Mitogen-activated protein kinase 14 (MAPK14, Homo sapiens, UniProt Q16539)","enzyme activity, inhibitor, ADP detection",IC50,4.5 µM
O=C(O)c1cc(-c2ccc(-c3cc[nH]n3)cc2)c2ccc(-c3ccc(C(F)(F)F)cc3)cc2c1,ADRA2C,"cell-free assay, radioligand",Ki,6.5 µM
CCOc1ccccc1C(=O)CC(SCc1ccc(Cl)cc1)C(=O)O (stereo not drawn),PLEKHA3,"ligand displacement, FP",Ki,7.8 µM
CC(C)=CC[C@@H](O)C1=CC(=O)c2c(O)ccc(O)c2C1=O,"Interleukin-6 (IL6, Homo sapiens, UniProt P05231)","binding, BLI",Kd,0.91 µM
CCOc1ccc(C(=O)CC(SCc2ccc(Cl)cc2)C(=O)OC)cc1 (stereo not drawn),PLEKHA3,"ligand displacement, FP",Ki,17.3 µM
Cc1cc(Oc2ncccc2CN2CCN(c3ccc([N+](=O)[O-])cc3Cl)CC2)ccc1-c1c(C)c(=O)[nH]c(=O)n1C,ADRA2C,"ligand displacement, radioligand",Ki,0.623 µM
CC(=O)Nc1ccc(Oc2ccc3c(c2)C(=O)N(c2cc(C)ccc2C)C3=O)cc1,Fibroblast growth factor 14,"binding, SPR",Kd,13.6 µM
Cc1cc(Oc2ncccc2CN2CCN(C(c3ccccc3)c3ccccc3)CC2)ccc1-c1c(C)c(=O)[nH]c(=O)n1C,ADRA2C,"ligand displacement, radioligand",Ki,0.137 µM
CCOc1ccc(C(=O)CC(SCc2ccc(Br)cc2)C(=O)O)cc1 (stereo not drawn),PLEKHA3,"ligand displacement, FP",Ki,18.6 µM
Cc1cc(Oc2ncccc2CN2CCN(Cc3ccc(F)cc3)CC2)ccc1-c1c(C)c(=O)[nH]c(=O)n1C,ADRA2C,"ligand displacement, radioligand",Ki,0.206 µM
COc1ccc(C(=O)CC(SCc2ccc(Cl)cc2)C(=O)O)cc1 (stereo not drawn),PLEKHA3,"ligand displacement, FP",Ki,13.2 µM
Cc1cc(Oc2ncccc2CN2CCN(c3cccc4ccccc34)CC2)ccc1-c1c(C)c(=O)[nH]c(=O)n1C,ADRA2C,"ligand displacement, radioligand",Ki,0.0143 µM
CCOC(=O)c1cccc(NC(=O)Cn2cc(CO)c3ccccc32)c1,Fibroblast growth factor 14,"binding, SPR",Kd,0.293 µM
CCOc1ccc(C(=O)CC(SCc2cccc(Br)c2)C(=O)O)cc1 (stereo not drawn),PLEKHA3,"ligand displacement, FP",Ki,6.03 µM
Cc1cc(Oc2ncccc2CN2CCN(c3ccc([N+](=O)[O-])cc3C(F)(F)F)CC2)ccc1-c1c(C)c(=O)[nH]c(=O)n1C,ADRA2C,"ligand displacement, radioligand",Ki,0.401 µM
